Results published in ChEMBL document CHEMBL1221186, “Enhancement of capillary leakage and restoration of lymphocyte egress by a chiral S1P1 antagonist in vivo” (Nat Chem Biol, 2006).
One block for each compound: values may come before it. Calls of active or inactive are those of the source. No cut-off for these calls is given here.

Legend:
[1] = system: Mus musculus; assay: Toxicity in ip dosed C57BL1/6J mouse assessed as effect on lymphocyte number at 10 mg/kg, ip; type: organism-based; design: dose 10 mg/kg, route intraperitoneal; conditions: in vivo
Procedure, shortened: (§1)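 C57BL6 mice were given antagonist i.p. (10 mg/kg, or 3 mg/kg where stated) at the time of oral SEW2871 (up to 20 mg/kg) or vehicle. At 5 h, EDTA blood was taken for full blood counts and differential counts on a veterinary autoanalyzer calibrated for mouse. Blood lymphocyte data pooled n=12 per group; Student's t-test.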

[2] = target: T1, Sphingosine 1-phosphate receptor 1 (Homo sapiens, UniProt P21453); assay: Antagonist activity at human S1P1 receptor expressed in CHO cells assessed as inhibition of S1P-induced [35S]GTPgamma binding; type: functional, cell-based
T1 sequence (P21453 whole entry): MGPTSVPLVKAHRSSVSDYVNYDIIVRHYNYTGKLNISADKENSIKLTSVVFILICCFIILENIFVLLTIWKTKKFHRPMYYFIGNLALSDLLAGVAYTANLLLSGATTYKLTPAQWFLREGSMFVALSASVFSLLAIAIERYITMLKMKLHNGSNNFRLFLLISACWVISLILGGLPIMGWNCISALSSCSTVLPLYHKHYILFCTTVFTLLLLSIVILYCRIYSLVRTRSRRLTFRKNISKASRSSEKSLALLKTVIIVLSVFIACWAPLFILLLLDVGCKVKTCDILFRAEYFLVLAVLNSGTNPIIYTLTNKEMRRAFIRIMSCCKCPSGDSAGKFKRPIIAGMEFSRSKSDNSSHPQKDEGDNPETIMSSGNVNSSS
Procedure, shortened: (§2)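 Membranes from CHO cells stably expressing human S1P1. [35S]GTPγS binding with serial dilutions of S1P or SEW2871 added (1–10 µg protein per well), with or without 30 min antagonist preincubation. Binding was normalized to the percentage induced by maximal S1P. Ki derived from the agonist EC50 shift.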

[3] = target: T1, Sphingosine 1-phosphate receptor 1; assay: Antagonist activity at human S1P1 receptor expressed in CHO cells assessed as inhibition of SEW2871-induced [35S]GTPgamma binding; type: functional, cell-based; procedure, shortened: as §2
[4] = target: Sphingosine 1-phosphate receptor 2 (Homo sapiens) (UniProt O95136); assay: Antagonist activity at human S1P2 receptor expressed in CHO cells assessed as inhibition of S1P-induced [35S]GTPgamma binding at 10 uM; type: functional, cell-based
Chain of Sphingosine 1-phosphate receptor 2 (Homo sapiens) (O95136 whole entry): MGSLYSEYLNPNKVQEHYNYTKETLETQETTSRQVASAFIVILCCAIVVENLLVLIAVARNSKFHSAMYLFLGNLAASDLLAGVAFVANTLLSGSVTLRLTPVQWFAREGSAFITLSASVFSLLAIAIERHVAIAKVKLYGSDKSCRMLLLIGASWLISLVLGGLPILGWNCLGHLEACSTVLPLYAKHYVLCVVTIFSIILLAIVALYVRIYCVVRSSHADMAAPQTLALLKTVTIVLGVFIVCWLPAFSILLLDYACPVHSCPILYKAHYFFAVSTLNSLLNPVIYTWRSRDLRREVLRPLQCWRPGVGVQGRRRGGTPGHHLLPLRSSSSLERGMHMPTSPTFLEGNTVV
Procedure, shortened: (§3)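 Membranes from CHO cells expressing human S1P2, S1P3 or S1P5. [35S]GTPγS binding with serial dilutions of S1P added to membranes (1–10 µg protein per well), with or without 30 min preincubation. Antagonist concentrations were as previously described.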

[5] = target: Sphingosine 1-phosphate receptor 3 (Homo sapiens) (UniProt Q99500); assay: Antagonist activity at human S1P3 receptor expressed in CHO cells assessed as inhibition of S1P-induced [35S]GTPgamma binding at 10 uM; type: functional, cell-based; procedure, shortened: as §3
Chain of Sphingosine 1-phosphate receptor 3 (Homo sapiens) (Q99500 whole entry): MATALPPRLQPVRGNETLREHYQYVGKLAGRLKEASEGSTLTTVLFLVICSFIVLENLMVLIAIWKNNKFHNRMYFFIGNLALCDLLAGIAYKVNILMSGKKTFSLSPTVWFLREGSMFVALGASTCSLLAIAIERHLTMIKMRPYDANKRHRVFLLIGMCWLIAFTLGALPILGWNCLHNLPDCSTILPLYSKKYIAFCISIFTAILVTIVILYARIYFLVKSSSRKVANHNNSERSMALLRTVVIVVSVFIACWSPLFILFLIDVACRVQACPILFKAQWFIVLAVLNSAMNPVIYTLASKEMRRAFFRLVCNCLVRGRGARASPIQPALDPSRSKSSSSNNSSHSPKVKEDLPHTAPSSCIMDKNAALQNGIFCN

[6] = target: Sphingosine 1-phosphate receptor 5 (Homo sapiens) (UniProt Q9H228); assay: Antagonist activity at human S1P5 receptor expressed in CHO cells assessed as inhibition of S1P-induced [35S]GTPgamma binding at 10 uM; type: functional, cell-based; procedure, shortened: as §3
Chain of Sphingosine 1-phosphate receptor 5 (Homo sapiens) (Q9H228 whole entry): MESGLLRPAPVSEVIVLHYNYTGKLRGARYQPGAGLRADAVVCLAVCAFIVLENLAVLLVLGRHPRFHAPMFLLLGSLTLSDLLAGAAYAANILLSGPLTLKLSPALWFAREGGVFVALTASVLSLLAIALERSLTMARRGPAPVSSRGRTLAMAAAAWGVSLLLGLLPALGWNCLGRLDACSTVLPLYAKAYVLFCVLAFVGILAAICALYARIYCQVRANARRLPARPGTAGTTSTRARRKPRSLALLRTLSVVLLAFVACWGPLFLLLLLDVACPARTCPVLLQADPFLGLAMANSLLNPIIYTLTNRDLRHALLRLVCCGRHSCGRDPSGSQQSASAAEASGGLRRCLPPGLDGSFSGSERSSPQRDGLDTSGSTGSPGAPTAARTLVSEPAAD

[7] = target: Sphingosine 1-phosphate receptor 2 (Homo sapiens) (UniProt O95136); assay: Agonist activity at human S1P2 receptor expressed in CHO cells assessed as stimulation of [35S]GTPgamma binding at 10 uM; type: functional, cell-based; procedure, shortened: as §3
[8] = target: Sphingosine 1-phosphate receptor 3 (Homo sapiens) (UniProt Q99500); assay: Agonist activity at human S1P3 receptor expressed in CHO cells assessed as stimulation of [35S]GTPgamma binding at 10 uM; type: functional, cell-based; procedure, shortened: as §3
[9] = target: Sphingosine 1-phosphate receptor 5 (Homo sapiens) (UniProt Q9H228); assay: Agonist activity at human S1P5 receptor expressed in CHO cells assessed as stimulation of [35S]GTPgamma binding at 10 uM; type: functional, cell-based; procedure, shortened: as §3
[10] = target: T1, Sphingosine 1-phosphate receptor 1; assay: Inhibition of GFP-tagged human S1P1 receptor internalization expressed in HEK293 cells at 10 uM by fluorimetric assay; type: cell-based
[11] = target: T1, Sphingosine 1-phosphate receptor 1; assay: Antagonist activity at human S1P1 receptor expressed in CHO cells assessed as inhibition of SEW2871-induced ERK1/2 phosphorylation at 10 uM by Western blot; type: functional, cell-based
Procedure, shortened: (§4)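 CHO cells stably expressing human S1P1 or S1P3 were grown to 50% confluence and serum-starved for 16 h. Cells were preincubated 1 h with antagonist at 10 µM, then stimulated 5 min with S1P or SEW2871 in serum-free medium with 0.1% fatty-acid-free BSA. Western blots of lysates gave phospho-ERK1/2 and phospho-Akt band intensities normalized to total ERK1/2 or Akt. n≥3.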

[12] = target: T1, Sphingosine 1-phosphate receptor 1; assay: Antagonist activity at human S1P1 receptor expressed in CHO cells assessed as inhibition of SEW2871-induced Akt phosphorylation at 10 uM by Western blot; type: functional, cell-based; procedure, shortened: as §4
[13] = target: T1, Sphingosine 1-phosphate receptor 1; assay: Antagonist activity at human S1P1 receptor expressed in CHO cells assessed as inhibition of S1P-induced ERK1/2 phosphorylation at 10 uM by Western blot; type: functional, cell-based; procedure, shortened: as §4
[14] = target: T1, Sphingosine 1-phosphate receptor 1; assay: Antagonist activity at human S1P1 receptor expressed in CHO cells assessed as inhibition of S1P-induced Akt phosphorylation at 10 uM by Western blot; type: functional, cell-based; procedure, shortened: as §4
[15] = target: Sphingosine 1-phosphate receptor 3 (Homo sapiens) (UniProt Q99500); assay: Antagonist activity at human S1P3 receptor expressed in CHO cells assessed as inhibition of S1P-induced ERK1/2 phosphorylation at 10 uM by Western blot; type: functional, cell-based; procedure, shortened: as §4
[16] = target: Sphingosine 1-phosphate receptor 3 (Homo sapiens) (UniProt Q99500); assay: Antagonist activity at human S1P3 receptor expressed in CHO cells assessed as inhibition of S1P-induced Akt phosphorylation at 10 uM by Western blot; type: functional, cell-based; procedure, shortened: as §4
[17] = Plasma concentration in mouse at 10 mg/kg, ip after 5 hrs; type: ADME, organism-based; design: dose 10 mg/kg, route intraperitoneal
Procedure, shortened: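 Plasma concentration measured by LC-MS in mice 5 h after i.p. injection of 10 mg/kg.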

[18] = Volume of distribution at steady state in cannulated rat at 1 mg/kg, iv by LC-MS method; type: ADME, organism-based; design: dose 1 mg/kg, route intravenous; conditions: in vivo, read-out: Vdss
Procedure, shortened: (§5)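 Cannulated rats (n=3) were given 1 mg/kg i.v. Plasma levels were followed by LC-MS to derive half-life, steady-state volume of distribution and plasma clearance.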

[19] = Half life in cannulated rat at 1 mg/kg, iv by LC-MS method; type: ADME, organism-based; design: dose 1 mg/kg, route intravenous; conditions: in vivo; procedure, shortened: as §5
[20] = Plasma clearance in cannulated rat at 1 mg/kg, iv by LC-MS method; type: ADME, organism-based; design: dose 1 mg/kg, route intravenous; procedure, shortened: as §5
[21] = species on record: Mus musculus; assay: Inhibition of SEW2871-induced protection against VEGF-induced capillary leakage in Balb/cByJ mouse assessed as skin leakage of Evans blue dye from plasma into interstitial spaces by Miles assay; type: functional, organism-based; conditions: Skin of body
Procedure, shortened: (§6)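 Male Balb/cByJ mice (30 g) got i.p. vehicle (10 mM Na2CO3, 2% β-hydroxypropyl-cyclodextran) or antagonist 10 mg/kg, then oral SEW2871 20 mg/kg or vehicle. At 4.5 h, 0.5% Evans blue was given i.v. Intradermal murine VEGF165 (100 ng) or PBS/0.1% BSA was injected in triplicate. After 30 min, skin biopsies were extracted in formamide at 58 °C and read at 565 nm (VEGF minus BSA). ANOVA/Bonferroni.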

[22] = species on record: Mus musculus; assay: Potentiation of VEGF-induced capillary leakage in Balb/cByJ mouse assessed as skin leakage of Evans blue dye from plasma into interstitial spaces Miles assay; type: functional, organism-based; conditions: Skin of body; procedure, shortened: as §6
[23] = system: Mus musculus; assay: Toxicity in ip dosed C57BL1/6J mouse assessed as induction of spontaneous pulmonary edema by Evan blue dye leakage assay; type: organism-based; conditions: in vivo
[24] = system: Mus musculus; assay: Toxicity in ip dosed C57BL1/6J mouse assessed as effect on percentage of lymphocyte within total WBCs counts in peripheral blood at 10 mg/kg, ip; type: organism-based; design: dose 10 mg/kg, route intraperitoneal; conditions: in vivo; procedure, shortened: as §1
[25] = system: Mus musculus; assay: Inhibition of SEW2871-induced lymphocyte egress in C57BL1/6J mouse assessed as blood lymphocyte sequestration at 10 to 20 mg/kg, ip; type: functional, organism-based; procedure, shortened: as §1
[26] = system: Mus musculus; assay: Inhibition of SEW2871-induced lymphocyte maturation in C57BL1/6J mouse assessed as medullary thymocyte phenotypic maturation at 10 to 20 mg/kg, ip; type: functional, organism-based
Procedure, shortened: (§7)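 Mice received oral SEW2871 (20 mg/kg) with or without i.p. antagonist (10 mg/kg). Thymi were removed at 5 h and CD69 on single-positive CD4+ thymocytes was measured by flow cytometry. n=3.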

[27] = system: Mus musculus; assay: Inhibition of SEW2871-induced lymphopenia in C57BL1/6J mouse at 3 mg/kg, ip; type: functional, organism-based; design: dose 3 mg/kg; procedure, shortened: as §1
[28] = system: Mus musculus; assay: Inhibition of SEW2871-induced loss of CD69 expression in single positive CD4+ thymocytes in thymic medulla of C57BL1/6J mouse at 10 mg/kg, ip by FACS method; type: functional, organism-based; design: dose 10 mg/kg; procedure, shortened: as §7
[29] = system: Mus musculus; assay: Effect on CD69 expression in single positive CD4+ thymocytes in thymic medulla of C57BL1/6J mouse at 10 mg/kg, ip by FACS method; type: organism-based; design: dose 10 mg/kg, route intraperitoneal; conditions: in vivo; procedure, shortened: as §7
[30] = system: Mus musculus; assay: Inhibition of SEW2871-induced medullary arrest of T cells in inguinal lymph nodes of BALB/c mouse at 10 mg/kg, iv by FITC-conjugated dextran staining based In vivo two-photon imaging method; type: functional, organism-based; design: dose 10 mg/kg; conditions: T-cell
Procedure, shortened: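 Adoptively transferred CFSE-labelled CD4+ T cells in BALB/c mice. Mice were dosed orally with SEW2871 (10 mg/kg), and the inguinal lymph node was imaged by intravital two-photon microscopy 4–6 h later. Medullary sinus labelled with footpad rhodamine-dextran. Antagonist 10 mg/kg given i.v. during imaging; instantaneous T-cell velocities tracked in medulla and cortex.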

- Ki [2]: 0.077 µM
- Ki [3]: 0.018 µM
- inhibition [4]: inactive
- inhibition [5]: inactive
- inhibition [6]: inactive
- Activity [7]: inactive
- Activity [8]: inactive
- Activity [9]: inactive
- inhibition [10]: Active
- inhibition [11]: Active
- inhibition [12]: Active
- inhibition [13]: > 70%
- inhibition [14]: > 70%
- inhibition [15]: inactive
- inhibition [16]: inactive
- concentration at 5 h [17]: 268 nM
- Vd [18]: 0.46 L/kg
- half-life [19]: 1.22 h
- clearance [20]: 4.63 mL/min/kg
SMILES: CCCCCCc1cccc(NC(=O)[C@H](N)CCP(=O)(O)O)c1
- Activity [1]: Non-toxic
- inhibition [21]: Active
- Activity [22]: Active
- Activity [23]: Dose-dependent effect
- Activity [24]: Non-toxic
- inhibition [25]: Active
- inhibition [26]: Active
- inhibition [27]: Active
- inhibition [28]: Active
- Activity [29]: Non-toxic
- inhibition [30]: Active

- Ki [2]: 4.63 µM
- Ki [3]: 2.84 µM
SMILES: CCCCCCc1cccc(NC(=O)[C@@H](N)CCP(=O)(O)O)c1
- inhibition [21]: inactive
- Activity [23]: Non-toxic
- inhibition [25]: inactive
- inhibition [26]: inactive
